Test results: ChEMBL document CHEMBL1687719, “Absence of CD4+ T lymphocytes, CD8+ T lymphocytes, or B lymphocytes has different effects on the efficacy of posaconazole and benznidazole in treatment of experimental acute Trypanosoma cruzi infection” (2009)
Active and inactive are the calls of the source. The rule behind the calls is not given here.

Tests used:
[1] = system: Trypanosoma cruzi; test: Antitrypanosomal activity against Trypanosoma cruzi Y infected in CD4+ T-lymphocyte knockout C57BL/6 mouse assessed as mean survival time at 100 mg/kg/day, po administered once daily for 20 consecutive days measured 60 days post infection; format: functional
Method in brief: (§1)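 Mice were infected ip with 5,000 blood trypomastigotes of the Y strain, kept by serial passage in Swiss-Webster mice. From 4 dpi they got 100 mg/kg/day orally once daily for 20 consecutive days, dissolved in water with gum arabic. Survival was followed to 60 dpi, with mean survival time and survival rate taken. Untreated and vehicle-treated infected mice served as controls. Rates compared by chi-square with Bonferroni.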

[2] = system: Trypanosoma cruzi; test: Antitrypanosomal activity against Trypanosoma cruzi Y infected in C57BL/6 mouse assessed as cure rate in mouse at 100 mg/kg/day, po administered once daily for 20 consecutive days measured 60 days post infection; format: functional
Method in brief: (§2)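 Mice infected ip with 5,000 blood trypomastigotes (Y strain kept by serial passage in Swiss-Webster mice). Oral dosing started day 4 post-infection and ran 20 consecutive days, drug dissolved in water with gum arabic. Fresh tail blood was examined microscopically daily days 4–16, then every other day to day 60. Parasitemia-negative mice were bled at day 60 by orbital sinus, 0.5 ml into two tubes of LIT medium, 28°C for 30–60 days, then examined microscopically. Cure meant negative fresh blood plus negative hemoculture. Rates were compared by chi-square with Bonferroni.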

[3] = system: Trypanosoma cruzi; test: Antitrypanosomal activity against Trypanosoma cruzi Y infected in CD4+ T-lymphocyte knockout C57BL/6 mouse assessed as reactivation of parasite in mouse at 20 mg/kg/day, po administered twice daily for 20 consecutive days measured 60 days post infection; format: functional, organism-based
Method in brief: (§3)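 Ip infection was 5,000 Y-strain blood trypomastigotes. From 4 dpi mice got 20 mg/kg/day orally in two daily doses (2% methylcellulose/0.5% Tween 80) for 20 days. Fresh tail blood was examined microscopically, daily from 4–16 dpi and every other day to 60 dpi. Reactivation was scored as return of patent parasitemia after treatment. Parasitemia curves were compared by Mann-Whitney.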

[4] = system: Trypanosoma cruzi; test: Antitrypanosomal activity against Trypanosoma cruzi Y infected in B-lymphocyte knockout C57BL/6 mouse assessed as number of mouse with reactivation of infection at 100 mg/kg/day, po administered once daily for 20 consecutive days measured 22 days post infection; format: functional, organism-based
Method in brief: (§4)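 Ip infection was 5,000 Y-strain blood trypomastigotes. Oral dosing at 100 mg/kg/day, once daily in gum arabic water, ran from 4 dpi for 20 days. Parasitemia was read by microscopy of fresh tail blood, daily from 4–16 dpi, then every other day to 60 dpi. Reactivation was scored as patent parasitemia returning after treatment ended.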

[5] = system: Trypanosoma cruzi; test: Antitrypanosomal activity against Trypanosoma cruzi Y infected in C57BL/6 mouse assessed as mean survival time at 100 mg/kg/day, po administered once daily for 20 consecutive days measured 60 days post infection; format: functional; method in brief: as §1
[6] = system: Trypanosoma cruzi; test: Antitrypanosomal activity against Trypanosoma cruzi Y infected in B-lymphocyte knockout C57BL/6 mouse assessed as increase in survival of mouse at 100 mg/kg/day, po administered once daily for 20 consecutive days measured 60 days post infection; format: functional; settings: 1440 h; method in brief: as §1
[7] = system: Trypanosoma cruzi; test: Antitrypanosomal activity against Trypanosoma cruzi Y infected in CD4+ T-lymphocyte knockout C57BL/6 mouse assessed as reactivation of parasite in mouse at 100 mg/kg/day, po administered once daily for 20 consecutive days measured 11 days post infection; format: functional, organism-based; method in brief: as §4
[8] = system: Trypanosoma cruzi; test: Antitrypanosomal activity against Trypanosoma cruzi Y infected in CD8+ T-lymphocyte knockout C57BL/6 mouse assessed as cure rate in mouse at 100 mg/kg/day, po administered once daily for 20 consecutive days measured 60 days post infection; format: functional; method in brief: as §2
[9] = system: Trypanosoma cruzi; test: Antitrypanosomal activity against Trypanosoma cruzi Y infected in CD8+ T-lymphocyte knockout C57BL/6 mouse assessed as mean survival time at 100 mg/kg/day, po administered once daily for 20 consecutive days measured 60 days post infection; format: functional; method in brief: as §1
[10] = system: Trypanosoma cruzi; test: Antitrypanosomal activity against Trypanosoma cruzi Y infected in CD8+ T-lymphocyte knockout C57BL/6 mouse assessed as number of mouse with reactivated parasite at 100 mg/kg/day, po administered once daily for 20 consecutive days measured 60 days post infection; format: functional
Method in brief: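 Mice infected ip with 5,000 Y-strain blood trypomastigotes. From day 4 they were given drug orally in water with gum arabic for 20 days. Reactivation was scored as reappearance of circulating parasites after treatment ended, seen by microscopy of fresh tail blood. Sampling was daily from day 4 to 16 and then every other day up to day 60.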

[11] = system: Trypanosoma cruzi; test: Antitrypanosomal activity against Trypanosoma cruzi Y infected in CD4+ T-lymphocyte knockout C57BL/6 mouse assessed as increase in survival of mouse at 100 mg/kg/day, po administered once daily for 20 consecutive days measured 60 days post infection; format: functional; settings: 1440 h; method in brief: as §1
[12] = system: Trypanosoma cruzi; test: Antitrypanosomal activity against Trypanosoma cruzi Y infected in CD4+ T-lymphocyte knockout C57BL/6 mouse assessed as occurrence of subpatent parasitemia level in mouse at 100 mg/kg/day, po administered once daily for 20 consecutive days measured 4 to 24 days post infection; format: functional, organism-based; method in brief: as §4
[13] = system: Trypanosoma cruzi; test: Antitrypanosomal activity against Trypanosoma cruzi Y infected in CD8+ T-lymphocyte knockout C57BL/6 mouse assessed as occurrence of low level of circulating parasites at 100 mg/kg/day, po administered once daily for 20 consecutive days measured 15 days after the end of treatment
[14] = system: Trypanosoma cruzi; test: Antitrypanosomal activity against Trypanosoma cruzi Y infected in CD8+ T-lymphocyte knockout C57BL/6 mouse assessed as occurrence of subpatent level of parasitemia at 100 mg/kg/day, po administered once daily for 20 consecutive days measured 60 days post infection; format: functional, organism-based; method in brief: as §4
[15] = system: Trypanosoma cruzi; test: Antitrypanosomal activity against Trypanosoma cruzi Y infected in CD8+ T-lymphocyte knockout C57BL/6 mouse assessed as increase in survival of mouse at 100 mg/kg/day, po administered once daily for 20 consecutive days measured 60 days post infection; format: functional; settings: 1440 h; method in brief: as §1
[16] = system: Trypanosoma cruzi; test: Antitrypanosomal activity against Trypanosoma cruzi Y infected in CD4+ T-lymphocyte knockout C57BL/6 mouse assessed as occurrence of subpatent parasitemia level in mouse at 20 mg/kg/day, po administered twice daily for 20 consecutive days measured 4 to 24 days post infection; format: functional, organism-based; method in brief: as §3
[17] = system: Trypanosoma cruzi; test: Antitrypanosomal activity against Trypanosoma cruzi Y infected in CD4+ T-lymphocyte knockout C57BL/6 mouse assessed as reactivation of parasite in mouse at 100 mg/kg/day, po administered once daily for 20 consecutive days measured 60 days post infection; format: functional, organism-based; method in brief: as §4
[18] = system: Trypanosoma cruzi; test: Antitrypanosomal activity against Trypanosoma cruzi Y infected in C57BL/6 mouse assessed as increase in survival of mouse at 100 mg/kg/day, po administered once daily for 20 consecutive days measured 60 days post infection; format: functional; settings: 1440 h; method in brief: as §1
[19] = system: Trypanosoma cruzi; test: Antitrypanosomal activity against Trypanosoma cruzi Y infected in B-lymphocyte knockout C57BL/6 mouse assessed as mean survival time at 100 mg/kg/day, po administered once daily for 20 consecutive days measured 60 days post infection; format: functional; method in brief: as §1
[20] = system: Trypanosoma cruzi; test: Antitrypanosomal activity against Trypanosoma cruzi Y infected in CD4+ T-lymphocyte knockout C57BL/6 mouse assessed as cure rate in mouse at 100 mg/kg/day, po administered once daily for 20 consecutive days measured 60 days post infection; format: functional; method in brief: as §2
[21] = system: Trypanosoma cruzi; test: Antitrypanosomal activity against Trypanosoma cruzi Y infected in B-lymphocyte knockout C57BL/6 mouse assessed as cure rate in mouse at 100 mg/kg/day, po administered once daily for 20 consecutive days measured 60 days post infection; format: functional; method in brief: as §2
[22] = system: Trypanosoma cruzi; test: Antitrypanosomal activity against Trypanosoma cruzi Y infected in CD8+ T-lymphocyte knockout C57BL/6 mouse assessed as occurrence of subpatent level of parasitemia at 20 mg/kg/day, po administered twice daily for 20 consecutive days measured 60 days post infection; format: functional, organism-based; method in brief: as §3

With `O=C(Cn1ccnc1[N+](=O)[O-])NCc1ccccc1` [BENZNIDAZOLE] as the compound, how does the MST [1] read?
Its MST is 53.7 days.

What about the Activity [2] of the same compound?
The Activity was 86%.

And the Activity [3]?
Its Activity is “inactive”.

What about the Activity [4] of the same compound?
Its Activity is “inactive”.

What about the MST [5] of the same compound?
Its MST is >60 days.

What about the survival at 100 mg/kg/day [6] of the same compound?
Its survival at 100 mg/kg/day is 67%.

And the Activity [7]?
Its Activity is “inactive”.

What about the Activity [8] of the same compound?
The Activity was 66%.

What about the MST [9] of the same compound?
Its MST is 58.8 days.

And the Activity [10]?
The Activity was 22%.

What about the survival at 100 mg/kg/day [11] of the same compound?
Its survival at 100 mg/kg/day is 6%.

What about the Activity [12] of the same compound?
The Activity was “Active”.

What about the Activity [13] of the same compound?
Its Activity is “Active”.

What about the Activity [14] of the same compound?
Its Activity is “Active”.

And the survival at 100 mg/kg/day [15]?
Its survival at 100 mg/kg/day is 86%.

And the Activity [16]?
Its Activity is “Active”.

And the Activity [17]?
Its Activity is “inactive”.

What about the survival at 100 mg/kg/day [18] of the same compound?
Its survival at 100 mg/kg/day is 100%.

What about the MST [19] of the same compound?
The MST was 59.3 days.

And the Activity [20]?
The Activity was 0%.

And the Activity [21]?
Its Activity is 22%.

And the Activity [22]?
The Activity was “Active”.
